Assay [1] addresses Glutamate NMDA receptor (Rattus norvegicus) (UniProt P35439+Q00959+Q00960+Q00961+Q62645+Q8VHN2+Q9R1M7). Briefly: Apparent dissociation constant of [3H]-glycine from N-methyl-D-aspartate glutamate receptor in rat cortical slice at 30 uM; Inactive. Put shortly:
(§1)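 Rat cortical slice preparation; test compound antagonism of depolarizations evoked by agonists N-methyl-D-aspartic acid, quisqualic acid or kainic acid, expressed as apparent Kb.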

Assay [2] addresses Glutamate receptor ionotropic, kainate (Rattus norvegicus) (UniProt P22756+Q01812+P42260+P42264+Q63273). In words: Apparent dissociation constant of [3H]kainate from Ionotropic glutamate receptor ionotropic kainate was determined in rat cortical slice preparation. The procedure, abridged: as §1
In assay [3] the target is Glutamate NMDA receptor. In words: Inhibition of [3H]glycine binding to glycine site of N-methyl-D-aspartate glutamate receptor in rat cortical membranes. The format is cell membranes, Membrane.
For assay [4], the target named is Glutamate receptor ionotropic, AMPA (Rattus norvegicus) (UniProt P19491+P19492+P19493+P19490). Briefly: Apparent dissociation constant of [3H]-AMPA from Quisqualate receptor of rat cortical slice at 30 uM; Inactive. The format is protein-complex assay. Put shortly:
as §1

Assay [5] addresses Glutamate NMDA receptor. In words: Inhibition of [3H]glycine binding to N-methyl-D-aspartate glutamate receptor of rat cortical membranes. The format is cell membranes, Membrane. Put shortly: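 [3H]Glycine radioligand binding to rat cortical membranes. IC50 is the concentration inhibiting 50% of specific binding, taken from at least two experiments and given as the mean of two to four determinations (geometric mean).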

This passage reports Kb and IC50 results from ChEMBL document CHEMBL1125652, “Kynurenic acid derivatives. Structure-activity relationships for excitatory amino acid antagonism and identification of potent and selective antagonists at the glycine site on the N-methyl-D-aspartate receptor” (J Med Chem, 1991).

Molecules are shown by their SMILES. Calls of active or inactive are those of the source. No cut-off for these calls is given here.

`COc1nc2cc(C)c(C)cc2nc1O`: the Kb entry in assay [1] and in assay [4] was “inactive” in each case. Further, in assay [2], the Kb was 86 µM. The half-maximal inhibitory concentration (IC50) (usually the point on the concentration scale where inhibition reaches its midpoint) at Glutamate NMDA receptor [3] was above 100 µM.

For `O=c1[nH]c2cc([N+](=O)[O-])c([N+](=O)[O-])cc2[nH]c1=O` [DNQX], on Glutamate NMDA receptor [5], the IC50 was found to be 4.5 µM.
